Screening results deposited in PubChem by several laboratories.
The list is not random: actives were taken first. Their share in the collection is about 4.1%.
TbMetRS inhib: Trypanosoma brucei MetRS inhibition. purified T. brucei MetRS, ATP depletion, Kinase-Glo luminescence. inhibition, % at 11.9 µM. 360,000 tested, 0.4% active;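 active means inhibition above a per-plate cutoff of the control wells' mean inhibition plus 3 SD, cut at about 5.5% in these data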;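 further: 0% = DMSO wells median and 100% = median of wells with control inhibitor compound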
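Material: parasite MetRS enzyme / Replication: singlicate, one well per compound / Signal: luminescence of leftover ATP / Schedule: 2 h aminoacylation at 25 °C after 15 min preincubation / Medium: HEPES-MgCl2-KCl buffer plus DTT, spermine, BSA, pyrophosphatase / Doses: 11.9 µM single point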
SMARCA2 act: SMARCA2 function activation, primary screen; 370,000 tested, 1% active; activation, % at 9.1 µM; MG213 cells, MMTV-luciferase reporter, dexamethasone, overnight; in the data active means activation above about 7.8%;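 further: 0% = vehicle wells and 100% = reference activator wells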
Efflux pump inh: inhibitors of Candida antifungal efflux pumps expressed in yeast; S. cerevisiae Candida pump triplex, Nile Red efflux; inhibition, % at 10 µM; 330,000 tested, 0.44% active;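 active means plate passing quality check with inhibition over a set limit, or well fluorescence over plate mean plus 4 SD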;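 further: Nile Red retained in pooled yeast measured as flow cytometry median fluorescence; 0% = buffer negative control and 100% = Enniatin B positive control; higher means more Nile Red kept so more efflux inhibition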
AHR activator: activates the human aryl hydrocarbon receptor. P35869. AID 2796. 320,000 tested, 2.5% active. AHR-responsive luciferase reporter cells, luminescence. activation, % at 5 µM; in the data active means activation above about 47%;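 further: 0% = vehicle wells and 100% = reference agonist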
Target sequence (P35869 whole entry, looked up): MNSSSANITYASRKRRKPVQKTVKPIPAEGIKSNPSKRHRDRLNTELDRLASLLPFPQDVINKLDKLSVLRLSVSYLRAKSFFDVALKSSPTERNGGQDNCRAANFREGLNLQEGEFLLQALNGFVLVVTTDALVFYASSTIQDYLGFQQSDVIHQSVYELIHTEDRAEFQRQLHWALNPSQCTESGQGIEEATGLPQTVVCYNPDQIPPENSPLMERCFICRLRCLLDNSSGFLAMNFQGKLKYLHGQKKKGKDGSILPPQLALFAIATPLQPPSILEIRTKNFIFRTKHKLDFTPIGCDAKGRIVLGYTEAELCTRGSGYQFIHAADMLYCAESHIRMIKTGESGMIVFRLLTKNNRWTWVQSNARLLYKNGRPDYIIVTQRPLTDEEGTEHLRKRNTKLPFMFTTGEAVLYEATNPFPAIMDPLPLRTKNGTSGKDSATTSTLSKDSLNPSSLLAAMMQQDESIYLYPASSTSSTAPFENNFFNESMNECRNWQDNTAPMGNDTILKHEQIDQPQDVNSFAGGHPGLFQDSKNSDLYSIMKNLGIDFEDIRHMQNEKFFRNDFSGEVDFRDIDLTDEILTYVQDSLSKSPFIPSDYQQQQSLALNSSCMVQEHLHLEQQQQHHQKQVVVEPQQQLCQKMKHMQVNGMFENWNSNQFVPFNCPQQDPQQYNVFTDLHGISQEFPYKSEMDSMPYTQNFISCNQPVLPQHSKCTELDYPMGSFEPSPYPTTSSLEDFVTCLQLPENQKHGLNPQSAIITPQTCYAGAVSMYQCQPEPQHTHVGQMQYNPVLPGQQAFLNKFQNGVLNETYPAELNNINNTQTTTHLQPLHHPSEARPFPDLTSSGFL
H9c2 TAG inh: reduces triacylglycerol accumulation in H9c2 cells. Nile Red lipid (TAG) fluorescence; cells loaded with 200 µM oleic acid. inhibition, % at 12.5 µM. 230,000 tested, 0.66% active;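 active means pattern-corrected inhibition of lipid staining of at least 50% with the nuclear-stain viability signal not falling by more than 50%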;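 further: 0% = DMSO wells and 100% = triacsin C control wells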
Numbers without * were called inactive; · = no result shown.

SMILES | TbMetRS inhib | SMARCA2 act | Efflux pump inh | AHR activator | H9c2 TAG inh
O=C(OCCN1CCOCC1)c1ccccc1Cl | 0 | -2 | 0 | -2 | 14
CCOc1cccc2cc(-c3csc(NC(=O)CCC(=O)NCCCN4CCC(C)CC4)n3)c(=O)oc12 | · | · | 0 | 19 | ·
COc1cccc(N(C(=O)c2ccco2)c2nc(-c3sc(NC(=O)c4ccco4)nc3C)cs2)c1 | 0 | 5 | 0 | 65* | 41
COC(=O)[C@]12C=CCN1[C@H](c1ccc(Cl)cc1)c1c(c3ccccc3n1S(=O)(=O)c1ccc(C)cc1)C2 | · | -1 | · | · | ·
Cc1noc(/C=C/c2ccccn2)c1[N+](=O)[O-] | -1 | -1 | 0 | 1 | ·
CN=c1scc(-c2ccccc2F)n1/N=C(\C)c1cccnc1 | 0 | 2 | 0 | 78* | -27
COC(=O)[C@]12C[C@H](CC(=O)NCCCN3CCCC3=O)C(=O)N(Cc3ccc(Cl)cc3Cl)C1=C[C@H](C1CCCC1)O[C@@H]2C | · | -1 | · | · | ·
COC(=O)[C@]12C[C@H](CC(=O)NCc3cccc(C(F)(F)F)c3)C(=O)N(Cc3ccco3)C1=C[C@H](C(C)C)O[C@@H]2C1CC1 | · | -3 | · | · | ·
Cn1c(Cc2cccs2)nnc1SCC(=O)Nc1ccc2c(c1)OCO2 | · | -3 | · | · | ·
Cc1ccc(CN2CCCCC(NC(=O)c3ccc(-c4ccccc4)cc3)C2=O)cc1 (centres undefined) | · | -3 | · | · | ·
CC(=C/C(=O)O)/C=C/c1ccc([N+](=O)[O-])cc1 | 1 | -3 | 0 | 2 | ·
Cc1ccc(C(=O)Nc2cccnc2)cc1S(=O)(=O)N1CCCC1 | 0 | -1 | 0 | 54* | 19
CN(C)c1cccc(/C=C2\CC3(OC(=O)c4ccccc4)CCCN2C3)c1 (centres undefined) | · | -3 | · | · | ·
CC(=O)c1cccc(Nc2nc(-c3sc(N)nc3C)cs2)c1 | -1 | 0 | 0 | 49* | -1
CC(C)C(=O)Nc1cccc(-c2csc(-c3ccccc3)n2)c1 | 0 | 0 | 0 | 68* | ·
Cc1[nH]c2ccccc2c1/C=N/Nc1ccc(F)cc1F | · | · | 0 | 78* | ·
C#CCN(C[C@@H]1[C@@H](OC(=O)NCc2ccccc2F)[C@@H](OC(=O)NCc2ccccc2F)Cn2c(=O)ccc(=O)n21)S(=O)(=O)c1ccc(C)cc1 | 0 | -12 | · | · | 69*
CC(=O)c1ccc(C(=O)NC2CC(C)(C)Cc3c2cnn3-c2ccccc2)cc1 (centres undefined) | -1 | 0 | 0 | 8 | ·
CCN(CC)c1ccc(/C=N/NC(=O)c2c[nH]c3ccccc23)cc1 | -1 | 2 | 0 | 50* | ·
Cc1ccc(N2C(=O)c3ccc(N)cc3C2=O)cc1 | -1 | 6 | 0 | 51* | -1
Cc1cc(N=O)c(C)cc1O | 1 | 2 | · | · | ·
COc1ccc(C2c3[nH]c4ccccc4c3C[C@H]3C(=O)N(CCCO)CC(=O)N23)c(OC)c1 (some centres undefined) | 0 | -3 | 0 | 15 | ·
CCOC(=O)C1CN(S(=O)(=O)c2ccc(OC)cc2)c2cc(CC(=O)OC)ccc2O1 (centres undefined) | -1 | -3 | 0 | 4 | 8
Cc1ccc(CONC(=O)c2ccc(C)cc2)cc1 | 0 | 2 | 0 | -1 | 0
COc1ccc2[nH]cc(C(=O)CCl)c2c1 | 0 | -7 | 0 | 4 | 72*
SMILES | TbMetRS inhib | SMARCA2 act | Efflux pump inh | AHR activator | H9c2 TAG inh
Cc1nc(S/C(=C/c2ccc(-c3ccc(Cl)cc3)o2)C(=O)O)n[nH]1 | -1 | 0 | 0 | 57* | ·
Cc1c(/C=N\NC(=O)c2c[nH]c3ccccc23)cnn1C | 0 | 1 | 0 | 76* | ·
O=C(CCNS(=O)(=O)c1ccc2[nH]c(=O)oc2c1)Nc1cccc(Br)c1 | 0 | 7.8* | 0 | 4 | ·
O=C(CSc1nc2ccccc2[nH]1)NC(=O)NCc1ccco1 | 0 | 0 | 0 | 32 | 1
CCCCCCC(=O)Nc1c(O)c2ccccc2[nH]c1=O | 0 | 2 | 0 | 4 | 6
Cc1ccc(NC(=O)/C=C2\NC(=O)CS2)cc1 | 0 | 4 | 0 | 61* | ·
NC(=O)c1cc2ccc(O)cc2oc1=Nc1ccccc1 | 1 | 7.9* | · | · | 14
Cc1ccc(F)cc1NCC(=O)Nc1ccc(Br)cc1 | 2 | 1 | 0 | 72* | ·
CCN1CCN(c2c(S(=O)(=O)c3ccc(Cl)cc3)cnc3ccccc23)CC1 | · | 1 | · | · | ·
O=C1OCC2=C1C(c1ccc(F)cc1)c1cc3c(cc1N2)OCCO3 (centres undefined) | 0 | -2 | · | · | 60*
Cc1cccc(NC(=O)c2ccccc2NC(=O)c2ccco2)c1 | 0 | 3 | 0 | 46 | 15
O=C(Cc1cccs1)N1CCN=C1SCc1ccccc1F | -1 | -2 | 0 | 4 | 15
O=C(Nc1ncc2c(n1)-c1ccccc1CC2)C1CC1 | 2 | 3 | 0 | 76* | 0
COc1cc([N+](=O)[O-])ccc1NC(=S)NNC(=O)c1ccc2c(c1)OCO2 | 0 | 0 | -1 | 39 | 18
Cc1nn(Cc2ccccc2Cl)c2sc(C(=O)NCCCn3ccnc3)cc12 | -1 | 1 | 0 | 49* | -1
O=C(Nc1ccc(Cl)cc1F)c1ccccc1Br | 0 | 7 | 0 | 9 | ·
CCn1nc(NC(=O)c2ccccn2)c2cc3cc(C)ccc3nc21 | -1 | 2 | 0 | 71* | ·
O=C(O)Cn1c2ccccc2c2nc3ccccc3nc21 | 0 | · | · | · | 0
CCc1c(-c2cccc(F)c2)ncn1CCc1ccccc1OC | · | -4 | · | · | ·
CCCn1c2ccccc2c2nc3ccccc3nc21 | 0 | 7 | 0 | 79* | -5
C=CCn1cccc(C(=O)Nc2ccc(SC)cc2)c1=O | -1 | 2 | 0 | 65* | ·
Cc1ccc(Nc2cc(C)nc(N3CCOCC3)n2)cc1 | -1 | 2 | 0 | 35 | 17
Cc1ccc2nc(SCc3ccc([N+](=O)[O-])cc3)nc(C)c2c1 | 0 | -3 | 0 | -5 | ·
COC(=O)N[C@H]1CC=C[C@@H]1Cc1cccc(Oc2ccccc2)c1 | · | -1 | · | · | ·
Cc1cccc(-c2nc(-c3ccncc3)no2)c1 | -1 | 4 | 0 | 4 | -7
SMILES | TbMetRS inhib | SMARCA2 act | Efflux pump inh | AHR activator | H9c2 TAG inh
COc1ccc(CN2CCC(CNC(=O)Nc3ccccc3)CC2)cc1 | · | -4 | · | · | ·
COc1ccc2c(c1)C1=NN(/C(C)=C/C(C)=O)C(c3ccc(F)cc3)C1CC2 (centres undefined) | 0 | 0 | 0 | 69* | ·
COc1ccc(CNC(=O)C(=O)NCC2OCCN2S(=O)(=O)c2ccc(F)cc2)cc1 (centres undefined) | 0 | 3 | 0 | -6 | 20
COc1ccccc1/C=N/NC(=O)c1ccc2c(c1)OCO2 | -1 | 2 | 0 | 51* | ·
O=C(C(=O)N1CCN(S(=O)(=O)c2ccc(OC(F)(F)F)cc2)CC1)c1cccc(C(F)(F)F)c1 | · | -2 | · | · | ·
CC(C)CNc1cccc2c1S(=O)(=O)N[C@@H](CC(C)C)CO2 | · | -1 | · | · | ·
O=C(NCc1ccco1)C1CCCN(S(=O)(=O)c2ccccc2F)C1 (centres undefined) | · | -2 | · | · | ·
O=C1Nc2ccccc2N(O)N1c1ccc(Cl)cc1 | 0 | 3 | 0 | 16 | -6
